# TRPC4 agonist: activators of mouse TRPC4 channel; HEK293 TRPC4beta/mu-opioid, Fluo4 calcium fluorescence; hits give high values; 310,000 compounds, 0.49% hits; Q9QUQ5; B-score at 10 µM; AID 2237;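 active = B-score above 5 SD of library B-scores, and initial fluorescence ratio not above library mean plus 5 SD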;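 note: positive B-score marks a calcium rise read as TRPC4 activation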
#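 Assay system – TRPC4beta and mu-opioid receptor HEK293 stable cells · Measured by – Fluo4 fluorescence, kinetic · Schedule – dye loading 45 min room temperature, 110 s kinetic read · Read-out – B-scored integrated calcium fluorescence ratio · Controls – buffer and maximal DAMGO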
# TRPC6 activator: activates the mouse TRPC6 cation channel; Q61143; HEK293-TRPC6 membrane potential dye fluorescence; hits give high values; B-score at 10 µM; 310,000 compounds, 0.13% hits;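 active = B-score of the integrated fluorescence ratio above library mean plus 3 SD, and starting fluorescence ratio within library mean plus 5 SD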;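 note: higher score means more depolarization so channel activation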
# Target sequence (Q61143 whole entry, looked up): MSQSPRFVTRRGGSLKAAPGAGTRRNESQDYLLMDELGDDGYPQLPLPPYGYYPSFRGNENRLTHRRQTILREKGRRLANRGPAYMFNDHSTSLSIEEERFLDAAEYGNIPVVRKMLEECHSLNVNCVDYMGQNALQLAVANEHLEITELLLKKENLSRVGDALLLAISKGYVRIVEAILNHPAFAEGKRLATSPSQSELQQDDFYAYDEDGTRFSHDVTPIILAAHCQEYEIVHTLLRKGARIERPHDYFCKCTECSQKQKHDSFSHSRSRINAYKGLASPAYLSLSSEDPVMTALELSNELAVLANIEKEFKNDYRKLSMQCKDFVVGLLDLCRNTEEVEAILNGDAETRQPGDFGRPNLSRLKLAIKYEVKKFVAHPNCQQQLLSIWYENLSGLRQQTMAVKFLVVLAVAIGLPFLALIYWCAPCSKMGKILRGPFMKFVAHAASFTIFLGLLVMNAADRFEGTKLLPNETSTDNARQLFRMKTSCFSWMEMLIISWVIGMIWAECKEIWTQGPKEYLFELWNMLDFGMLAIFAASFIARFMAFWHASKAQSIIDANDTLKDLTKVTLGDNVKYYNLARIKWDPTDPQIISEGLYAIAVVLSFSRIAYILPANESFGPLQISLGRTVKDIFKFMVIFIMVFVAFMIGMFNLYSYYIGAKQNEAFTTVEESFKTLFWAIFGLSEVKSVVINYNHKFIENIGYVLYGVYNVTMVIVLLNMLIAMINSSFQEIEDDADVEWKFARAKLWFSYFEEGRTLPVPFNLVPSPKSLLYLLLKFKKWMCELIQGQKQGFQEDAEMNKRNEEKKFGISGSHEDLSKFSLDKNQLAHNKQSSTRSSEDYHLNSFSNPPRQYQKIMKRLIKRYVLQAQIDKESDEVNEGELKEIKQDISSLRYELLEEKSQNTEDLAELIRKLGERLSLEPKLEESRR
# TRPC4 PAM: allosteric potentiators of mouse TRPC4 channel. Q9QUQ5. HEK293 TRPC4beta/mu-opioid, DAMGO EC20, Fluo-4 Ca2+ flux; hits give high values. B-score at 10 µM. 310,000 compounds, 0.42% hits;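 active = B-score of calcium response area above 5 SD of library B-scores, with initial fluorescence ratio within 5 SD of library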;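 note: B-score of integrated fluorescence ratio over time as area under calcium response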
# TRPC6 inhibitor: inhibitors of mouse TRPC6 channel; HEK293-TRPC6, membrane potential dye, ACh-evoked depolarization; hits give low values; B-score at 10 µM; 310,000 compounds, 1.1% hits; AID 2553;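 active = B-score under library mean minus 3 SD, initial fluorescence not abnormally high, positive integrated signal ratio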;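 note: B-score derived from integrated fluorescence ratio over the kinetic read; more negative B-score means stronger inhibition of depolarization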
# TRPC4 block: inhibitors of mouse TRPC4 channel. HEK293 TRPC4beta/mu-opioid, DAMGO-evoked Fluo4 calcium flux; hits give low values. 300,000 compounds, 0.39% hits. B-score at 10 µM. Q9QUQ5;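 active = B-score over 3 SD under the library average, no early fluorescence shift, positive overall ratio signal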
#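 Material: HEK293 cells with stable TRPC4beta plus mu-opioid receptor expression; probe or stimulus: DAMGO in two steps, submaximal then maximal; technique: Fluo4 calcium fluorescence by kinetic imaging, 5 s 1 Hz baseline; measure: integrated fluorescence ratio relative to baseline, converted to per-well B score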
# TRPC4 spec 2: mouse TRPC4 off-target activity of TRPC6 inhibitors, second screen. AID 2776. inhibition, % at 10 µM. HEK293 TRPC4/MOR, membrane potential dye fluorescence; channel activated by saturating DAMGO dose. 920 compounds, 42% hits. shares compounds with TRPC6 inhibitor;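 active = compounds whose fluorescence signal differed from control wells by over 3 SD, either direction, in both duplicate plates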
# TRPC4 spec: tests whether TRPC6 inhibitors also affect mouse TRPC4; AID 2777; 920 compounds, 61% hits; activity change, negative = inhibition, % at 10 µM; shares compounds with TRPC6 inhibitor; HEK293 TRPC4/mu-opioid, membrane potential fluorescence;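 active = rise or fall in signal beyond 3 SD of buffer-only wells in both replicate plates, either sign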;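 note: integrated kinetic ratio of fluorescence range over baseline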
# HEK293 MPD ctr 2-1: parental HEK293 nonspecific activity of TRPC6 inhibitors, second screen; shares compounds with TRPC6 inhibitor; parental HEK293 membrane potential dye fluorescence; maximal acetylcholine challenge after compound addition; signal change vs control, % at 10 µM; 920 compounds, 31% hits;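 active = membrane potential signal moving either way by over 3 SD of the maximum-effect control, in both duplicate plates, meaning non-specific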
# HEK293 MPD ctr-1: counter-screen for TRPC6 inhibitors: effect in parental HEK293 cells; shares compounds with TRPC6 inhibitor; parental HEK293 membrane potential dye fluorescence; membrane potential signal change, % at 10 µM; 920 compounds, 60% hits; AID 2780;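 active = membrane potential signal shifting up or down by more than 3 SD of buffer-only wells, on both duplicate plates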
# HEK293 MPD ctr-2: counter-screen for TRPC6 modulators: effect in parental HEK293 cells; membrane potential dye fluorescence; 2,400 compounds, 51% hits; membrane potential signal change, % at 10 µM; shares compounds with TRPC6 inhibitor; AID 488924;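 active = membrane potential signal moves up or down beyond 5 SD from buffer-only wells, on both duplicate plates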
# HEK293 MPD ctr 2-2: second counter-screen for TRPC6 modulators: effect in parental HEK293 cells | inhibition, % at 10 µM | 2,400 compounds, 14% hits | shares compounds with TRPC6 inhibitor | membrane potential dye fluorescence; after compound, maximal acetylcholine stimulation | AID 488926;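 active = membrane potential signal drops by more than 5 SD from the mean control signal, in both duplicate plates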;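 note: plate controls were acetylcholine ECmax control wells for no effect and buffer only wells for full effect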
# TRPC4 ctr mod: mouse TRPC4 off-target activity of TRPC6 modulators; shares compounds with TRPC6 inhibitor; HEK293 TRPC4/mu-opioid, membrane potential fluorescence; percent change from control (negative = decrease, positive = increase), % at 10 µM; 2,400 compounds, 69% hits; AID 488927;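 active = membrane potential signal moved up or down beyond 5 SD of buffer control wells, in both duplicate plates, actives on both sides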;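 note: plate controls were assay buffer wells for no effect and DAMGO maximal-effect wells for full effect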
# TRPC4/MOR inh 2: second selectivity test of TRPC6 modulators against mouse TRPC4. 2,400 compounds, 55% hits. HEK293 TRPC4/mu-opioid, membrane potential dye fluorescence; stimulated with maximal-effect DAMGO. shares compounds with TRPC6 inhibitor. inhibition, % at 10 µM;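 active = drop in membrane potential signal beyond 5 SD of the control wells in both duplicate plates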;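 note: TRPC4 counter screen for TRPC6 hits run under conditions tuned for TRPC6 not TRPC4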
# TRPC6 block conf: mouse TRPC6 inhibitor confirmation. shares compounds with TRPC6 inhibitor. HEK293-TRPC6, membrane potential dye, ACh-evoked depolarization. inhibition, % at 10 µM. 3,300 compounds, 43% hits. AID 488960;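 active = fluorescence ratio falls more than 5 SD below the full-stimulation control mean, in both duplicate runs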;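 note: integrated fluorescence ratio of peak minus minimum over baseline after agonist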
# TRPC6 act confirm: confirmation of mouse TRPC6 activators. shares compounds with TRPC6 inhibitor. HEK293-TRPC6 membrane potential dye fluorescence, FDSS. activation, % at 10 µM. 2,800 compounds, 11% hits. AID 488961;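 active = ratio signal rise beyond 5 SD above unstimulated control wells' mean, seen in both duplicate runs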;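 note: plate controls were buffer EC0 wells for no effect and acetylcholine ECmax response for full effect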
# Starred values were filed as active, the others as inactive; i = inactive; nt = not tested or not shown; ! = not confirmed by another sample. Only some compounds are listed: those with a hit (about 2.3% of all), similar ones and a draw of the others.
SMILES,TRPC4 agonist,TRPC6 activator,TRPC4 PAM,TRPC6 inhibitor,TRPC4 block,HEK293 MPD ctr-2,HEK293 MPD ctr 2-2,TRPC4 ctr mod,TRPC4/MOR inh 2,TRPC6 block conf,TRPC6 act confirm,others
O=C(c1cccn2c(=O)c3ccccc3nc12)N1CCN(Cc2ccc3c(c2)OCO3)CC1,i,i,i,i,i,nt,nt,nt,nt,nt,nt,
Cc1cc(C)c(C(=O)c2ccc(C(=O)NC(C)(C)C)cc2)c(C)c1,i,i,i,i,i,nt,nt,nt,nt,nt,nt,
Cc1ccc(N=Nc2c(N)[nH]n3c(=O)cc(-c4ccccc4)nc23)cc1,i,i,i,-8.6*,i,nt,nt,nt,nt,79%*,i,TRPC4 spec 2=52%*;TRPC4 spec=-17%*;HEK293 MPD ctr 2-1=i;HEK293 MPD ctr-1=-220%*
COc1cc(/C=C2\C(=O)ON=C2c2ccccc2)cc(Br)c1O,i,16*,i,i,i,906%*,i,74%*,i,i,148%*,
COc1ccccc1CNC(=O)C1CC2Cn3c(nc4cc(Cl)c(Cl)cc43)C2N1C (stereo not given),i,i,i,i,i,nt,nt,nt,nt,nt,nt,
C/C=C\C(=O)Nc1cccc(C2=NOC3(C2)C[C@@H](C(N)=O)N(C(=O)c2ccc(OC)cc2)C3)c1 (stereo not given in full),i,i,i,i,i,nt,nt,nt,nt,nt,nt,
Cc1ccc(Nc2c(-c3ccc(N4CCOCC4)cc3)nc3ncccn23)c(C)c1,i,i,i,-6.1*,i,-143%*,62%*,-29%*,96%*,84%*,i,
COc1cc(Nc2c3c(nc4ccccc24)CCCC3)cc(OC)c1OC,i,i,i,-6.1*,i,-96%*,i,-20%*,38%*,i,i,
O=C(c1ccc([N+](=O)[O-])cc1)N1CCN(c2ncccn2)CC1,i,i,i,i,i,nt,nt,nt,nt,nt,nt,
COc1ccccc1Nc1nc(NCCCN(C)C)nc(N)c1[N+](=O)[O-],i,i,i,-6.4*,i,i,i,i,49%*,42%*,i,
O=C(Nc1nc2cc(Cl)ccc2s1)C1CCCN(S(=O)(=O)c2cccc3cccnc23)C1 (stereo not given),i,i,i,i,i,nt,nt,nt,nt,nt,nt,
C[n+]1c2n(c3ccccc31)N=C(c1ccccc1)CS2,i,i,i,-5.2*!,i,-159%*,i,-26%*,50%*,i,i,
CCN(CC)CCOC(=O)C1(c2ccc(OC)c(OC)c2)CCCC1,i,i,i,i,i,nt,nt,nt,nt,nt,nt,
Cc1ccc(CNc2ccc3c(c2)nc(C)n3C)cc1,i,i,i,-8.1*,i,nt,nt,nt,nt,66%*,i,TRPC4 spec 2=50%*;TRPC4 spec=-15%*;HEK293 MPD ctr 2-1=i;HEK293 MPD ctr-1=-176%*
O=C(NC1CCCC1)C1CCN(C(=O)c2cccc(Cl)c2)CC1,i,i,i,i,i,nt,nt,nt,nt,nt,nt,
O=c1[nH]cnc2sc3c(c12)CCN(Cc1ccccc1)C3,i,i,i,i,i,nt,nt,nt,nt,nt,nt,
CNC(=O)CSc1nc2cccnc2n1-c1ccc(F)cc1,i,i,i,i,i,nt,nt,nt,nt,nt,nt,
O=C(NCCSc1ncc(-c2ccc(F)cc2)[nH]1)c1ccc2c(c1)OCO2,i,i,i,-5.8*,i,i,i,i,i,i,i,
CCN(CC)C(=O)c1cn(CCC#N)nc1-c1ccc2ccccc2c1,i,i,i,i,i,nt,nt,nt,nt,nt,nt,
COc1ccc2nc(C)cc(N3CCC(C(N)=O)CC3)c2c1,i,i,i,-9.1*,i,-356%*,94%*,-60%*,62%*,72%*,i,
CCCCCOc1ccc(/C(C)=N/NC2=NCCN2)cc1,i,i,i,i,i,nt,nt,nt,nt,nt,nt,
CC(=O)CCc1ccc(OCCCCN2CCC(Cc3ccccc3)CC2)cc1,i,i,i,-8.4*,i,i,i,i,70%*,46%*,nt,
CCOC(=O)N1CCN(S(=O)(=O)c2ccc(OC)c(C(=O)N3CCCCC3)c2)CC1,i,i,i,i,i,nt,nt,nt,nt,nt,nt,
Cc1nc2cc(NCc3ccc(Cl)cc3)ccc2n1C,i,i,i,-7.1*,i,nt,nt,nt,nt,60%*,i,TRPC4 spec 2=51%*;TRPC4 spec=-15%*;HEK293 MPD ctr 2-1=i;HEK293 MPD ctr-1=-300%*
COc1ccc(S(=O)(=O)N2CCN(C3CCCC(C)C3)CC2)cc1 (stereo not given),i,i,i,i,i,nt,nt,nt,nt,nt,nt,
COc1cc2nc(N3CCNCC3)nc(N)c2cc1OC,i,i,i,-11*,i,-246%*,92%*,-38%*,53%*,64%*,i,
O=C(c1ccc(F)cc1)N1CCN(c2cc(N3CCCCC3)c(F)cc2[N+](=O)[O-])CC1,i,i,i,-10*,nt,nt,nt,nt,nt,i,i,TRPC4 spec 2=i;TRPC4 spec=i;HEK293 MPD ctr 2-1=i;HEK293 MPD ctr-1=i
COCc1cc(C)nc(SCC[N+](C)(C)CC(=O)Nc2cccc(C)c2)c1C#N,i,i,i,-7*,i,nt,nt,nt,nt,i,i,TRPC4 spec 2=i;TRPC4 spec=-13%*;HEK293 MPD ctr 2-1=i;HEK293 MPD ctr-1=-170%*
